Laboratory results: ChEMBL document CHEMBL4673246, “Directing Drugs to Bugs: Antibiotic-Carbohydrate Conjugates Targeting Biofilm-Associated Lectins of Pseudomonas aeruginosa” (J Med Chem, 2020)
Converted amounts (≈) assume the structure as drawn.

Tests used:
[1] = Inhibition of Pseudomonas aeruginosa ATCC 33347 LecA expressed in Escherichia coli BL21(DE3) cells incubated for 30 to 60 mins by (N-(fluorescein-5-yl)-N'-(beta-D-(m-aminophenyl)-galactopyranosyl)thiocarbamide) reporter based fluorescence polarization assay
Method in brief: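 LecA at 40 μM with 20 nM fluorescein-galactoside reporter in TBS/Ca. Test compound serial dilutions in 30% DMSO co-solvent, triplicate. Incubation 30–60 min at room temperature, then fluorescence polarization read (ex 485, em 535 nm), blank-corrected for LecA alone. Four-parameter fit with plateaus fixed by the p-nitrophenyl β-D-galactoside control. At least three independent plates.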

[2] = system: Pseudomonas aeruginosa; experiment: Antibacterial activity against Pseudomonas aeruginosa PAO1 assessed as growth inhibition after 18 to 20 hrs by broth microdilution assay; format: functional; settings: time 18-20 hrs
Method in brief: (§1)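 Overnight LB-agar colonies suspended to OD600 0.08–0.13, diluted 1:100; final inoculum 5 × 10^5 CFU/mL. 37 °C, 18–20 h, humid. MIC = lowest concentration without visible growth; range from at least three independent experiments.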

[3] = system: Escherichia coli; experiment: Antibacterial activity against Escherichia coli K-12 MG1655 assessed as growth inhibition after 18 to 20 hrs by broth microdilution assay; format: functional; settings: time 18-20 hrs; method in brief: as §1
[4] = system: Pseudomonas aeruginosa; experiment: Antibacterial activity against Pseudomonas aeruginosa PA14 harboring LecA deletion mutant assessed as growth inhibition after 18 to 20 hrs by broth microdilution assay; format: functional; settings: time 18-20 hrs; method in brief: as §1
[5] = system: Pseudomonas aeruginosa; experiment: Antibacterial activity against Pseudomonas aeruginosa PAO1 assessed as growth inhibition after 18 to 20 hrs in presence of PMBN by broth microdilution assay; format: functional; settings: time 18-20 hrs
Method in brief: (§2)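 Broth microdilution per EUCAST guidelines in Müller-Hinton broth II (Ca2+/Mg2+ supplemented, pH 7.3). Colonies from overnight LB-agar plates were suspended to OD600 0.08–0.13, diluted 1:100, final inoculum 5 × 10^5 CFU/mL. PMBN at 2 μg/mL was added to the inoculum where indicated. Incubation 37 °C, 18–20 h. MIC was the lowest concentration with no visible growth. At least three independent experiments.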

[6] = system: Pseudomonas aeruginosa; experiment: Antibacterial activity against Pseudomonas aeruginosa PA14 assessed as growth inhibition after 18 to 20 hrs by broth microdilution assay; format: functional; settings: time 18-20 hrs; method in brief: as §1
[7] = system: Pseudomonas aeruginosa; experiment: Antibacterial activity against Pseudomonas aeruginosa PA14 harboring LecB deletion mutant assessed as growth inhibition after 18 to 20 hrs by broth microdilution assay; format: functional; settings: time 18-20 hrs; method in brief: as §1
[8] = system: Staphylococcus carnosus; experiment: Antibacterial activity against Staphylococcus carnosus DSM 20501 assessed as growth inhibition after 18 to 20 hrs by broth microdilution assay; format: functional; settings: time 18-20 hrs; method in brief: as §1
[9] = system: Pseudomonas aeruginosa; experiment: Antibacterial activity against Pseudomonas aeruginosa PA14 assessed as growth inhibition after 18 to 20 hrs in presence of PMBN by broth microdilution assay; format: functional; settings: time 18-20 hrs
Method in brief: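 Cation-supplemented Mueller-Hinton broth II; final inoculum 5 × 10^5 CFU/mL. Incubated at 37 °C for 18–20 h. MIC read visually as the lowest concentration without growth; at least three independent experiments.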

[10] = system: Pseudomonas aeruginosa; experiment: Potency index ratio of pNP-beta-D-Gal IC50 to test compound IC50 for Inhibition of Pseudomonas aeruginosa ATCC 33347 LecA expressed in Escherichia coli BL21(DE3) cells
[11] = system: Pseudomonas aeruginosa; experiment: Potency index ratio of Me-alpha-D-Gal IC50 to test compound IC50 for Inhibition of Pseudomonas aeruginosa ATCC 33347 LecA expressed in Escherichia coli BL21(DE3) cells
[12] = Inhibition of Pseudomonas aeruginosa PAO1 LecB expressed in Escherichia coli BL21(DE3) cells incubated for 4 to 8 hrs by (N-(fluorescein-5-yl)-N'-(alpha-L-fucopyranosyl ethylene)thiocarbamide) reporter based fluorescence polarization assay
[13] = Inhibition of Pseudomonas aeruginosa PA14 LecB expressed in Escherichia coli BL21(DE3) cells incubated for 4 to 8 hrs by (N-(fluorescein-5-yl)-N'-(alpha-L-fucopyranosyl ethylene)thiocarbamide) reporter based fluorescence polarization assay
[14] = system: Escherichia coli; experiment: Antibacterial activity against Escherichia coli DSM 1116 assessed as growth inhibition after 18 to 20 hrs by broth microdilution assay; format: functional; settings: time 18-20 hrs
Method in brief: as §2, with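 “7.3). Test range 128 to 0.125 μg/mL, from DMSO stocks.” for “7.3).”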

[15] = Cytotoxicity against human A549 cells assessed as growth inhibition at 100 uM after 48 hrs by MTT assay relative to control; format: cell-based; settings: read-out: GI
Method in brief: (§3)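 MTT assay: HEK293 or A549 cells seeded at 2 × 10^5 per well. Compounds (final DMSO 1%) were added 24 h after seeding. Living cell mass was read after 48 h.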

[16] = Cytotoxicity against HEK293 cells assessed as growth inhibition at 100 uM after 48 hrs by MTT assay relative to control; format: cell-based; settings: human, read-out: GI; method in brief: as §3
[17] = biological target: DNA gyrase (Escherichia coli, UniProt P0AES4+P0AES6); experiment: Inhibition of Escherichia coli DNA gyrase using relaxed PBR322 plasmid DNA as substrate incubated for 30 mins by ethidium bromide staining based agarose gel electrophoresis method; format: protein-complex assay
Method in brief: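 E. coli gyrase supercoiling kit. Relaxed pBR322 plus 1 U gyrase per reaction, compound serially diluted in 5% DMSO; 30 min at 37 °C. Stopped with STE buffer and CHCl3/isoamyl alcohol; 1% agarose gel, ethidium bromide stain. Supercoiled band intensity fitted with a four-parameter model, bottom fixed at 0, for IC50; at least three experiments.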

SMILES | IC50 [1] [µM] | MIC [2] [µg/mL] | MIC [3] [µg/mL] | MIC [5] [µg/mL] | MIC [8] [µg/mL] | MIC [9] [µg/mL] | Ratio IC50 [10] | Ratio IC50 [11] | MIC [14] [µg/mL] | other results
O=C(Cn1cc(CCN2CCN(c3cc4c(cc3F)c(=O)c(C(=O)O)cn4C3CC3)CC2)nn1)Nc1ccc(S[C@@H]2O[C@H](CO)[C@H](O)[C@H](O)[C@H]2O)cc1 | 21.6 | > 64 | 8 (≈ 10.6 µM) | 32 | 64 (≈ 84.9 µM) | 16 | – | – | – | MIC [4]: ≥ 64 µg/mL; MIC [6]: ≥ 64 µg/mL; MIC [7]: ≥ 64 µg/mL
[N-]=[N+]=NCCC(=O)Nc1ccc(S[C@@H]2O[C@H](CO)[C@H](O)[C@H](O)[C@H]2O)cc1 | 30.9 | – | – | – | – | – | < 2 | < 3 | – | –
C[C@@H]1O[C@H](CNS(=O)(=O)c2ccc(CCn3cc(CCN4CCN(c5cc6c(cc5F)c(=O)c(C(=O)O)cn6C5CC5)CC4)nn3)s2)[C@@H](O)[C@H](O)[C@@H]1O | – | – | 16 (≈ 20.6 µM) | ≥ 64 | ≥ 64 | 64 | – | – | 32 (≈ 41.2 µM) | IC50 [12]: 2.53 µM; IC50 [13]: 1 µM
O=C(O)c1cn(C2CC2)c2cc(N3CCNCC3)c(F)cc2c1=O [CIPROFLOXACIN] | – | – | < 0.125 | – | < 0.125 | – | – | – | < 0.125 | MIC [4]: 0.05 µg/mL (≈ 0.151 µM); inhibition at 48 h, 100 µM [15]: 18%; inhibition at 48 h, 100 µM [16]: 48%; MIC [7]: 0.05 µg/mL (≈ 0.151 µM)
[N-]=[N+]=NCC(=O)Nc1ccc(S[C@@H]2O[C@H](CO)[C@H](O)[C@H](O)[C@H]2O)cc1 | 31.7 | – | – | – | – | – | < 2 | < 3 | – | –
[N-]=[N+]=NCCCC(=O)Nc1ccc(S[C@@H]2O[C@H](CO)[C@H](O)[C@H](O)[C@H]2O)cc1 | 31.1 | – | – | – | – | – | < 2 | < 3 | – | –
O=C(CCCCn1cc(CN2CCN(c3cc4c(cc3F)c(=O)c(C(=O)O)cn4C3CC3)CC2)nn1)Nc1ccc(S[C@@H]2O[C@H](CO)[C@H](O)[C@H](O)[C@H]2O)cc1 | 28.3 | 32 (≈ 40.9 µM) | 2 (≈ 2.56 µM) | 8 | – | 2 | – | – | 4 (≈ 5.12 µM) | –
C#CCN1CCN(c2cc3c(cc2F)c(=O)c(C(=O)O)cn3C2CC2)CC1 | – | 4 (≈ 10.8 µM) | – | 1 | – | 0.025 | – | – | – | IC50 [17]: 0.7 µM; MIC [6]: 2 µg/mL (≈ 5.41 µM)
O=[N+]([O-])c1ccc(O[C@@H]2O[C@H](CO)[C@H](O)[C@H](O)[C@H]2O)cc1 | 52.7 | – | – | – | – | – | – | – | – | –
